In the library only some 0.77% were active in any assay of this set; here they are far more common.
hIAP block – human IAP inhibition. inhibition, % at 10 µM. actives 0.12% (n = 330,000). AID 2544. P09923. purified IAP, CDP-Star luminescence, 30 min;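 active = inhibition reaching a set limit with compound at 10 µM in the primary screen, cut at about 35% in these data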
Target sequence (P09923 whole entry, looked up): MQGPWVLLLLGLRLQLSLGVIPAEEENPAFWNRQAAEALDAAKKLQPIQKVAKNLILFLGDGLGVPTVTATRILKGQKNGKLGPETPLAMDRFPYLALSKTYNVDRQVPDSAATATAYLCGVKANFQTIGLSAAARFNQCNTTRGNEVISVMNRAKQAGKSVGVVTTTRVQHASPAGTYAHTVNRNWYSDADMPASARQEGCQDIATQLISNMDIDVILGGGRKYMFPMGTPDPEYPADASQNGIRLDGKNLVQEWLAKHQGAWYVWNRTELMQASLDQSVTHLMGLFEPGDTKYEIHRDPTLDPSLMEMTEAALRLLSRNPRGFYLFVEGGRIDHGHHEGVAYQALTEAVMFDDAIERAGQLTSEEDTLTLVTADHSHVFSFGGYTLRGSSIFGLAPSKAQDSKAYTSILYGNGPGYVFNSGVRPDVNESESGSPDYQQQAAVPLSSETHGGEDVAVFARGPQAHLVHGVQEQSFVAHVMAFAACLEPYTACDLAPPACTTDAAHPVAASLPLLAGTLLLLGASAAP
hIAP act – human IAP activation; P09923; purified human IAP, CDP-Star luminescence, 30 min; active compounds read high; 1 = vehicle-only enzyme, 0 = enzyme-free background; activation factor at 10 µM; actives 0.16% (n = 330,000);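 active = activation factor of the enzyme at least 2-fold when tested at 20 µM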
mIAP block – mouse IAP inhibition. purified mouse IAP, CDP-Star luminescence, 30 min. inhibition, % at 10 µM. actives 0.2% (n = 330,000);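 active = inhibition of at least 40% at 10 µM in the primary screen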
bIAP act – increases bovine intestinal alkaline phosphatase activity; purified bovine IAP, CDP-star luminescence, 30 min; active compounds read high; fold of DMSO-control signal, blank-subtracted; activation factor at 20 µM; actives 0.17% (n = 200,000); AID 1016;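 active = activation factor of 2 or more at 20 µM, a signal rise over negative controls twice the positive control's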
bIAP inh – intestinal alkaline phosphatase (bovine) inhibition. purified bovine IAP, CDP-star luminescence, 30 min. inhibition, % at 20 µM. 190,000 tested, under 10 active. AID 1019;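 active = over 50% inhibition of intestinal alkaline phosphatase at 20 µM in the single-dose screen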
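Assay system – bovine IAP enzyme · Quantity – bovine IAP at 1/65,000,000 final dilution · Detection – CDP-star luminescence signal · Times – 30 min reaction at room temperature · Also added – CDP-star substrate at 30 µM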
mIAP activ – increases mouse intestinal alkaline phosphatase activity; muIAP, CDP-Star luminescence, 30 min; active compounds read high; 1 = vehicle-only enzyme signal, 0 = enzyme-free wells; actives 0.24% (n = 330,000); AID 2805; activation factor at 10 µM;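 active = activation factor of at least 2 at 20 µM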
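System: mouse IAP enzyme. Reagent: CDP-Star chemiluminescent phosphatase substrate. Benchmarks: DMSO wells, no-enzyme wells. Times: 30 min enzyme-substrate-compound incubation at room temperature. Detection: luminescence from enzymatic CDP-Star hydrolysis. Doses: test compounds delivered from DMSO solution.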
Each line names hits and unclear results; the compound was inactive in the other large screens.

CCOC(=O)c1sc(NC(=O)Nc2ccccc2Cl)cc1C	mIAP activ 3.21
CC(C)(C)C(=O)NNC(=O)c1cnccn1	none (no result: bIAP act, bIAP inh)
Cc1cc(C)c(NC(=S)NC(NC(=O)c2ccccc2)C(Cl)(Cl)Cl)c(C)c1 (stereo not given)	mIAP activ 2.52
COc1ccc(CNc2ncnc3c2[nH]c2cc(OC)c(OC)cc23)cc1	none (no result: bIAP act, bIAP inh)
Cc1nn(-c2ccccc2)c(C)c1/C=C/C(=O)OCC(=O)Nc1ncc(Cl)cc1Cl	bIAP act 11
Cc1cccc(NS(=O)(=O)c2cnc[nH]2)c1	bIAP act 2
CC(C)NC(=O)Nc1ccc2c(c1)C(=O)N([C@H](C)CO)C[C@H](C)[C@@H](CN(C)C(=O)NC1CCCCC1)O2	none (no result: bIAP act, bIAP inh)
COc1ccc(-c2nn(C)c3sc(C(=O)NCc4ccco4)cc23)cc1OC	bIAP act 3.5
CC1COC(c2cccn2Cc2ccccc2Cl)=N1 (stereo not given)	none
CCN(CC)CCSc1nc2ccccc2n1Cc1ccccc1	none (no result: bIAP act, bIAP inh)
CC[n+]1ccccc1/C=C1\Sc2ccc(C)cc2N1C	none (no result: bIAP act, bIAP inh)
O=C(CSc1ccccn1)Nc1ccccc1F	none
COc1ccccc1N1CCN(C(=O)CSc2nnc(NC(=O)C(C)C)s2)CC1	none
O=C(/C=C/c1cccc2ccccc12)NCCC1=CCCCC1	none
COC(=O)c1cc(NC(=O)Nc2ccccc2)ccc1Cl	mIAP activ 2.5
C[C@H](CO)N1C[C@H](C)[C@@H](CN(C)C(=O)Nc2ccccc2)Oc2ccc(NC(=O)NC3CCCCC3)cc2C1=O	mIAP activ 2.08 (no result: bIAP act, bIAP inh)
Cc1ccc(CONC(=O)c2ccccc2Cl)cc1	none (no result: bIAP act, bIAP inh)
O=C(Nc1ccccc1)NC1(C(=O)N2CCN(C(=O)c3ccco3)CC2)CCCCC1	bIAP act 6.3
CC(=O)Nc1ccc(S(=O)(=O)NCC(=O)NNC(=O)COc2c(C)cccc2C)cc1	mIAP block 40.6 (no result: bIAP act, bIAP inh)
O=c1c(=O)n(O)c2ccccc2n1O	none
CCOc1ccc2[nH]c3c(NCCC(C)C)ncnc3c2c1	mIAP activ 2.22 (no result: bIAP act, bIAP inh)
O=[N+]([O-])c1c(NCCCO)cc(SCc2ccco2)c2nonc12	mIAP block 54.5
C=CCn1c(SCC(=O)NCC(=O)OCC)nnc1-c1ccccn1	none
Cn1nc(CC(=O)NC2CCCCCCCCCCC2)c2ccccc2c1=O	bIAP act 2.3
CCC1(c2ccc(F)cc2)NC(=O)N(CC(=O)NC2CC2)C1=O (stereo not given)	none (no result: bIAP act, bIAP inh)
Fc1ccccc1Cc1noc(CN2CCN(C/C=C/c3ccccc3)CC2)n1	none
C/C(=N/NC(=O)CNC(=O)COc1cccc(C)c1)c1ccco1	none (no result: bIAP act, bIAP inh)
O=C(Nc1ccc(-n2cnnn2)cc1)C1CCCN1C(=O)NC1CCCCC1 (stereo not given)	none
CCCN(CCC)C(=O)CSc1nc2n[nH]c(C)c2c(=N)n1-c1ccc(OC)cc1	bIAP act 2.9
COc1ccc(OC)c(C(=O)NC(CC(N)=O)c2ccc(NCc3ccc(F)c(F)c3)c([N+](=O)[O-])c2)c1 (stereo not given)	mIAP block 48.5 (no result: bIAP act, bIAP inh)
O=C(CSc1ccccn1)Nc1cccc2ccccc12	mIAP block 67.7
CCN(CC)S(=O)(=O)c1ccc(NC(=O)CCC2CCCCC2)cc1	bIAP act 2.3 (no result: hIAP block, hIAP act, mIAP block, mIAP activ)
CCn1cc(/C=N\NC(=O)c2ccc3c(c2)c(C)c(C)n3Cc2ccccc2)c(C)n1	bIAP act 4.2
O=C(Nc1ccncc1)Nc1ccc(F)c(Cl)c1	none
CCCc1cc(=O)n2[nH]c(NCc3ccc(Cl)cc3Cl)nc2n1	none
O=C(COC(=O)/C=C/c1ccc([N+](=O)[O-])cc1)NCc1cccs1	none (no result: bIAP act, bIAP inh)
COc1ccc(N2C3=C(CC4=C2CCCC4=O)C(=O)CCC3)cc1	mIAP block 45.9
CCCC(=O)OCCNc1cc(SCc2ccco2)c2nonc2c1[N+](=O)[O-]	mIAP block 48.9
CCO[C@@H]1OC(C(=O)N2CCN(Cc3ccc4c(c3)OCO4)CC2)=C[C@H](c2cn(C(C)=O)c3ccccc23)[C@H]1CCCO	mIAP block 43
CCc1ccccc1NC(=O)CSc1nc2n[nH]c(C)c2c(=N)n1-c1ccc(OC)cc1	none (no result: hIAP block, hIAP act, mIAP block, mIAP activ)
O=Cc1[nH]c2ccccc2c1N(C(=O)CCl)c1ccc([N+](=O)[O-])cc1	hIAP block 35.2 (no result: bIAP act, bIAP inh)

Assay outcomes deposited in PubChem BioAssay by Sanford-Burnham Center for Chemical Genomics.
